Compound activity deposited in PubChem BioAssay by Broad Institute.
T cruzi intra: intracellular Trypanosoma cruzi inhibition; intracellular Trypanosoma cruzi in host cells, plate reader; activity score (inhibition), % at 5.01 µM; 22,000 compounds, 4.9% hits; in the data active means activity score above about 55%;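 further: parasites and compound incubated about four days before reading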
INS-1E ATP HTS: INS-1E beta cell protection from cytokine death; protection from cytokine-induced ATP loss, % at 10 µM; INS-1E cytokine-induced death, ATP luminescence, 48 h; normalised: neutral wells 0, positive control 100; 20,000 compounds, 0.1% hits; AID 488910;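 active means mean replicate protection from cytokine-induced ATP loss at least 50% and at least 75% of replicates each reaching 50%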
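Test system: INS-1E rat cells | Quantity: 8000 cells per well | Medium: Phenol-red-free RPMI with 5% fetal bovine serum | Reagent: Cytokine cocktail of IFN-γ, TNF-α and IL-1β | Doses: One compound concentration, pin transfer | Timing: 48 h co-treatment, 10 min post-lysis read | Technique: Luminescent ATP assay (CellTiter-Glo)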
A1 apoptosis 2: blocks A1, raising caspase activity. caspase activation, % (test concentration not listed). MEF A1-2A-BIM cells, caspase-Glo luminescence, 3 h; percent of clofoctol response, DMSO zero. 24,000 tested, under 10 active; in the data active means caspase activation above about 5.9%
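System: mouse embryonic fibroblasts co-expressing A1 and BIM (A1-2A-BIM), primed for A1 dependence; amount: 2500 cells/well; doses: 50 nL pinned compound; schedule: cells settled overnight, compound exposure 3 h at 37 °C, 5% CO2; detection: Caspase-Glo 3/7 luminescence, 1 h at room temperature; read-out: Caspase-3/7 activation, seen as rise in luminescence signal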
Numbers stand for hits; 0 = inactive; - = no result shown. Only a selection was taken, and hits are over-represented in it overall.

SMILES	T cruzi intra	INS-1E ATP HTS	A1 apoptosis 2
C/C=C(C)\C=N\NC(=O)CCCCC(=O)NO	0	0	0
C[C@H](CO)N1C[C@H](C)[C@H](CN(C)C(=O)Nc2ccc3c(c2)OCO3)Oc2c(NC(=O)Nc3ccc(C(F)(F)F)cc3)cccc2C1=O	63	0	0
C[C@H](CO)N1C[C@H](C)[C@H](CN(C)C(=O)Nc2ccccc2)Oc2c(NC(=O)c3ccncc3)cccc2C1=O	77.6	0	0
O=C(NO)c1cccc(C(=O)N/N=C/c2ccc3ccccc3n2)c1	0	0	0
CC1=C(C/C=N/NC(=O)c2ccc(C(=O)NO)cc2)C(C)(C)CCC1	-	-	0
O=C(CCCCC(=O)N/N=C/c1ccccc1[N+](=O)[O-])NO	0	0	0
C[C@@H]1CN([C@@H](C)CO)C(=O)c2cc(NC(=O)Cc3ccccc3)ccc2O[C@@H](C)CCCCO[C@H]1CN(C)C(=O)Nc1ccccc1	-	-	0
COc1ccc(/C=N/NC(=O)c2ccccn2)cc1	0	0	0
C[C@H](CO)N1C[C@H](C)[C@H](CN(C)Cc2ccc(Oc3ccccc3)cc2)Oc2c(NC(=O)Nc3ccc(F)cc3)cccc2C1=O	0	0	0
C[C@@H]1CN([C@@H](C)CO)C(=O)c2cccc(NC(=O)Nc3ccc(C(F)(F)F)cc3)c2O[C@@H]1CN(C)C(=O)Nc1ccc(C(F)(F)F)cc1	88	0	-
C[C@@H]1CN([C@@H](C)CO)C(=O)Cc2cc(NC(=O)Nc3ccc(F)cc3)ccc2O[C@H]1CN(C)Cc1ccc(Cl)c(Cl)c1	-	-	0
O=C(NO)c1cccc(C(=O)N/N=C/c2cccc3ccccc23)c1	0	0	0
O=C(CCCCCC(=O)Nc1ccccc1O)N/N=C/c1cccc(B(O)O)c1	0	0	0
C[C@@H]1CCCCO[C@@H](CN(C)Cc2ccc(C(F)(F)F)cc2)[C@@H](C)CN([C@H](C)CO)C(=O)c2cc(NS(=O)(=O)c3cccs3)ccc2O1	64	0	-
CC(C)(C)OC(=O)NC/C=N/NC(=O)c1ccccn1	0	0	0
O=C(N1CCCCC1)[C@]1(CCS(=O)(=O)c2ccccc2)N=C(c2ccc(OCCCO)cc2)O[C@@H]1c1ccccc1	-	-	0
O=C(N/N=C/c1ccc2c(c1)OCCO2)c1ccccn1	0	0	0
C[C@@H]1CN([C@@H](C)CO)C(=O)c2cccc(NC(=O)c3ccc(-c4nccs4)cc3)c2O[C@H]1CN(C)Cc1ccc(C(=O)Nc2ccccc2N)cc1	0	0	-
C[C@H](CO)N1C[C@H](C)[C@H](CN(C)CC2CCCCC2)Oc2c(NC(=O)c3ccncc3)cccc2C1=O	0	0	-
C[C@H](CO)N1C[C@H](C)[C@H](CN(C)S(=O)(=O)c2cccs2)Oc2c(NC(=O)c3nc4ccccc4s3)cccc2C1=O	76	0	0
C[C@H](CO)N1C[C@H](C)[C@H](CN(C)C(=O)Nc2cccc3ccccc23)Oc2c(NC(=O)Nc3ccc(C(F)(F)F)cc3)cccc2C1=O	65.9	0	-
C[C@H](CO)N1C[C@H](C)[C@H](CN(C)Cc2ccc(Cl)c(Cl)c2)Oc2ccc(NC(=O)Nc3ccc(C(F)(F)F)cc3)cc2CC1=O	63.2	0	-
C[C@@H]1CN([C@@H](C)CO)C(=O)c2cc(NS(=O)(=O)c3ccc(F)cc3)ccc2O[C@H]1CN(C)S(=O)(=O)c1ccccc1	0	0	0
O=C(N/N=C/c1cccs1)c1ccccc1O	0	0	-
C[C@@H]1CN([C@H](C)CO)C(=O)c2cccc(NC(=O)c3nc4ccccc4s3)c2O[C@@H]1CN(C)C(=O)Nc1ccc(F)cc1	0	0	-
SMILES	T cruzi intra	INS-1E ATP HTS	A1 apoptosis 2
CNC[C@@H]1OCCCC[C@H](C)Oc2ccc(NS(=O)(=O)c3ccc(OC)cc3)cc2C(=O)N([C@@H](C)CO)C[C@@H]1C	-	-	0
CCOc1cc(/C=N/NC(=O)CCCCCCC(=O)OC)ccc1O	0	0	-
O=C(CCCCCCC(=O)N/N=C\c1ccc(O)c2ccccc12)NO	0	150.9	0
C[C@@H]1CCCCO[C@@H](CN(C)C(=O)Nc2ccc(C(F)(F)F)cc2)[C@@H](C)CN([C@H](C)CO)C(=O)c2cc(NC(=O)Nc3ccc(C(F)(F)F)cc3)ccc2O1	69	0	-
COc1ccc([Si](C)(C)[C@@H]2[C@@H](CCO)O[C@]3(C(=O)N(Cc4cccc(NC(=O)[C@H](C)O)c4)c4ccccc43)[C@H]2C)cc1	-	-	0
C[C@H](CO)N1C[C@H](C)[C@@H](CN(C)S(=O)(=O)c2ccc(Cl)cc2)Oc2c(NC(=O)c3nc4ccccc4s3)cccc2C1=O	66.2	0	0
CN(CCO)c1ccc(/C=N/NC(=O)CCCCCC(=O)NO)cc1	-	-	0
O=C(CCCCC(=O)N/N=C/c1c(O)ccc2ccccc12)NO	0	131.5	0
Cc1noc(C)c1S(=O)(=O)Nc1ccc2c(c1)CC(=O)N([C@H](C)CO)C[C@@H](C)[C@@H](CN(C)Cc1ccc(Cl)c(Cl)c1)O2	61	0	-
O=C(N/N=C/c1cccc(O)c1O)c1ccccn1	0	0	-
C[C@H]1CN([C@@H](C)CO)C(=O)c2cccc(NC(=O)c3nc4ccccc4s3)c2O[C@H]1CN(C)S(=O)(=O)c1cccs1	0	0	0
C[C@@H]1CN([C@H](C)CO)C(=O)Cc2cc(NC(=O)Nc3ccc(C(F)(F)F)cc3)ccc2O[C@H]1CN(C)Cc1ccccc1	73	0	-
Cc1ccc(S(=O)(=O)Nc2cccc3c2O[C@@H](CN(C)Cc2ccc(Oc4ccccc4)cc2)[C@@H](C)CN([C@H](C)CO)C3=O)cc1	65	0	0
O=C(NO)c1cccc(C(=O)N/N=C/c2ccc(-c3ccccc3)cc2)c1	0	0	-
CC1(C)COC(CCC/C=N/NC(=O)c2cccc(C(=O)NO)c2)OC1	0	0	0
O=C(N1CCCCC1)[C@@]1(Cc2ccccc2)N=C(c2ccc(OCCCO)cc2)O[C@H]1c1ccccc1	-	-	0
Cc1ccc(S(=O)(=O)Nc2ccc3c(c2)CC(=O)N([C@@H](C)CO)C[C@@H](C)[C@@H](CN(C)Cc2ccc(Oc4ccccc4)cc2)O3)cc1	70	0	-
C[C@@H]1CN([C@@H](C)CO)C(=O)Cc2cc(NC(=O)Nc3ccc(C(F)(F)F)cc3)ccc2O[C@@H]1CN(C)S(=O)(=O)c1cccs1	73	0	0
COc1cc(/C=N/NC(=O)c2cccc(C(=O)NO)c2)c(Br)cc1O	0	0	0
COc1ccc(CN(C)C[C@@H]2Oc3ccc(NS(=O)(=O)c4ccc(C)cc4)cc3CC(=O)N([C@@H](C)CO)C[C@@H]2C)cc1	0	0	0
C[C@@H]1CN([C@@H](C)CO)C(=O)Cc2cc(N(C)C)ccc2O[C@@H]1CN(C)Cc1ccc(Cl)c(Cl)c1	0	0	0
C[C@H](CO)N1C[C@H](C)[C@H](CN(C)C(=O)Nc2ccc(C(F)(F)F)cc2)Oc2c(NC(=O)NC3CCCCC3)cccc2C1=O	75	0	0
O=C(NO)c1ccc(C(=O)N/N=C/c2ccc(B(O)O)cc2)cc1	-	-	0
COc1ccc(NCc2ccc(C(=O)Nc3ccccc3[N+](=O)[O-])cc2)cc1OC	-	-	0
O=C(CCCCCC(=O)Nc1ccccc1O)N/N=C/c1cc(Br)cc([N+](=O)[O-])c1O	0	0	0
C[C@@H]1CN([C@H](C)CO)C(=O)Cc2cc(NS(=O)(=O)c3ccc(Cl)cc3)ccc2O[C@@H]1CN(C)Cc1ccc(Oc2ccccc2)cc1	61	0	-
C[C@H]1CN([C@@H](C)CO)C(=O)c2cc(NS(=O)(=O)c3ccc(Cl)cc3)ccc2O[C@H]1CN(C)Cc1ccc(C(F)(F)F)cc1	-	-	0
